Laboratory results from ChEMBL document CHEMBL1139795, “Capped diaminopropionamide-glycine dipeptides are inhibitors of CC chemokine receptor 2 (CCR2)” (Bioorg Med Chem Lett, 2007).
One block for each compound: values may come before it.

Key:
[1] = biological target: T1, C-C chemokine receptor type 1 (Homo sapiens) (UniProt P32246); assay: Inhibition of CCR1 at 10 uM
T1 sequence (whole entry): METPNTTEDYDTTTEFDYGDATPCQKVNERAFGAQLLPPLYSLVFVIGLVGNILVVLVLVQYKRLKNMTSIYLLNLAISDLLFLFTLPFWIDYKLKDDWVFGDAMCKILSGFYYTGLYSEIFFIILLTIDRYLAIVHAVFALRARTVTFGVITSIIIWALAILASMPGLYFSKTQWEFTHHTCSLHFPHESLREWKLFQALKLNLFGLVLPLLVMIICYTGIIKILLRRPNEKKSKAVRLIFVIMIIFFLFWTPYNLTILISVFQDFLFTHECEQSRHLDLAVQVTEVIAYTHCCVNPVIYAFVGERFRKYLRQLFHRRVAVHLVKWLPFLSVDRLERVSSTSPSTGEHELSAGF

[2] = biological target: T2, C-C chemokine receptor type 2 (Homo sapiens, UniProt P41597); assay: Displacement of [125]MCP1 from CCR2 in human PBMCs at 1 uM
Summary of the method: (§1)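 Human PBMCs were incubated with 0.3 nM [125I]MCP-1 at 23 °C. Percent inhibition of binding was measured at one fixed inhibitor concentration, n = 1.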
Target sequence in this assay (P41597 whole entry, looked up): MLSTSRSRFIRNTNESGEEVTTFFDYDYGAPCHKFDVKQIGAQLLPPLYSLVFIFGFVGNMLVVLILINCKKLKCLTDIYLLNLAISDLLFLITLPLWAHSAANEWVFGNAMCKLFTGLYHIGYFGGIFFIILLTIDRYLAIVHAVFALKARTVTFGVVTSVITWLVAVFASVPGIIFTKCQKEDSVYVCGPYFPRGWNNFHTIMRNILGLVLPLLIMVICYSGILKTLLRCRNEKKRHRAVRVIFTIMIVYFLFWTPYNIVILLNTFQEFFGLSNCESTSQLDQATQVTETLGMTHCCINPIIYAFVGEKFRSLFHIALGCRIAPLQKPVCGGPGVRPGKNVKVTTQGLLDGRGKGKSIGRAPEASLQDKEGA

[3] = biological target: T3, C-C chemokine receptor type 3 (Homo sapiens, UniProt P51677); assay: Displacement of [125I]eotaxin from human CCR3 expressed in CHO cells; assay type: cell-based
T3 sequence (P51677 whole entry): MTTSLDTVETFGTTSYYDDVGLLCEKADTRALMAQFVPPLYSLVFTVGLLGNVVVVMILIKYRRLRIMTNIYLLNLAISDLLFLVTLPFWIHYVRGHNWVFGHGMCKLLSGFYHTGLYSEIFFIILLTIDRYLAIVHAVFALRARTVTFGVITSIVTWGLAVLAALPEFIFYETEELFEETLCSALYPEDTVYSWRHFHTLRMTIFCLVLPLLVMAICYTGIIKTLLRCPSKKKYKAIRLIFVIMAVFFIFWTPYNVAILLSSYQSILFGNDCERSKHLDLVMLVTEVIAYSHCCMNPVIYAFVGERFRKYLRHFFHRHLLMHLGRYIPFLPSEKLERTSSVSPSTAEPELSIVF
Summary of the method: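 Binding of 0.15 nM [125I]eotaxin to CHO cells expressing human CCR3. Data are a single determination, mean ± SD (n = 2), or mean ± SEM (n indicated). ">" means less than 50% response at the stated concentration.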

[4] = biological target: T2, C-C chemokine receptor type 2; assay: Antagonist activity at CCR2 in THP1 cells assessed as inhibition of MCP1-induced Ca2+ flux; assay type: functional, cell-based, THP-1
Target sequence in this assay (P41597 whole entry): as the sequence (P41597 whole entry, looked up) above

[5] = biological target: T2, C-C chemokine receptor type 2; assay: Displacement of [125]MCP1 from CCR2 in human PBMCs
Summary of the method: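 Competition binding with 0.3 nM [125I]MCP-1 on human peripheral blood mononuclear cells at 23 °C. IC50 given as mean ± SD (n = 2) or mean ± SEM (n > 2). Single determinations are listed with n = 1.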
Target sequence in this assay (P41597 whole entry): as the sequence (P41597 whole entry, looked up) above

[6] = biological target: T2, C-C chemokine receptor type 2; assay: Displacement of [125]MCP1 from CCR2 in human PBMCs at 10 uM; summary of the method: as §1
Target sequence in this assay (P41597 whole entry, looked up): as the sequence (P41597 whole entry, looked up) above

[7] = biological target: Mu-type opioid receptor (Homo sapiens) (UniProt P35372); assay: Inhibition of opiate mu receptor at 10 uM
Chain of Mu-type opioid receptor (Homo sapiens) (P35372 whole entry): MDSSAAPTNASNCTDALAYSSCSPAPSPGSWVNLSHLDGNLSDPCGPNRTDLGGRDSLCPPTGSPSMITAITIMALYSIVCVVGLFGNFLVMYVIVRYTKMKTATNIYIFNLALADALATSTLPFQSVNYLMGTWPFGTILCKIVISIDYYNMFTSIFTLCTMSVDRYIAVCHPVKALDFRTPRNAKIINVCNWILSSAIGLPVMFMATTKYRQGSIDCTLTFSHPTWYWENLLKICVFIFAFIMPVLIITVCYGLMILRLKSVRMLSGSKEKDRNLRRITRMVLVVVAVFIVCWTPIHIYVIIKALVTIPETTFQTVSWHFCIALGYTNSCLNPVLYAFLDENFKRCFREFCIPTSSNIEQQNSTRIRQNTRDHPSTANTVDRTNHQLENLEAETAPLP

Homo sapiens = species on record: Homo sapiens; assay: Inhibition of sodium channel at 10 uM
[8] = biological target: C-C chemokine receptor type 5 (Homo sapiens) (UniProt P51681); assay: Inhibition of CCR5 receptor at 10 uM
Chain of C-C chemokine receptor type 5 (Homo sapiens) (P51681 whole entry, looked up): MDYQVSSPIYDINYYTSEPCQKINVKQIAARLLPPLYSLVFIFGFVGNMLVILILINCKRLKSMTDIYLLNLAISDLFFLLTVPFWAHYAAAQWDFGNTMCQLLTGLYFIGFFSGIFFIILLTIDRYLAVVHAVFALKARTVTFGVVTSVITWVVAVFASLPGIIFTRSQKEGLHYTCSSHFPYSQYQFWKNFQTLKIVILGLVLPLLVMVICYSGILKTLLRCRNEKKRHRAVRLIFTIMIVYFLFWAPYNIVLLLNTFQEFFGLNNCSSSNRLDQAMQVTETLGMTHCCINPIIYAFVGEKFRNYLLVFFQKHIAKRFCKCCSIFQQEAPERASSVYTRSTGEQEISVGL

L-type calcium channel = L-type calcium channel (Homo sapiens, UniProt O60840+Q01668+Q13698+Q13936); assay: Inhibition of L-type calcium channel at 10 uM
[9] = biological target: Sigma non-opioid intracellular receptor 1 (Homo sapiens) (UniProt Q99720); assay: Inhibition of sigma 1 receptor at 10 uM
Chain of Sigma non-opioid intracellular receptor 1 (Homo sapiens) (Q99720 whole entry): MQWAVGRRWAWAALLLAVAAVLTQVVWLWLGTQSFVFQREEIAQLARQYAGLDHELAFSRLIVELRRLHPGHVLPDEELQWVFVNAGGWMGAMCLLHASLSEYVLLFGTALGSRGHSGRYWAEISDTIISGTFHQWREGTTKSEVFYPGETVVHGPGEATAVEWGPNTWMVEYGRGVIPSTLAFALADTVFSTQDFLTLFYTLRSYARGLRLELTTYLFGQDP

[10] = biological target: Histamine H2 receptor (Homo sapiens) (UniProt P25021); assay: Inhibition of histamine H2 receptor at 10 uM
Chain of Histamine H2 receptor (Homo sapiens) (P25021 whole entry): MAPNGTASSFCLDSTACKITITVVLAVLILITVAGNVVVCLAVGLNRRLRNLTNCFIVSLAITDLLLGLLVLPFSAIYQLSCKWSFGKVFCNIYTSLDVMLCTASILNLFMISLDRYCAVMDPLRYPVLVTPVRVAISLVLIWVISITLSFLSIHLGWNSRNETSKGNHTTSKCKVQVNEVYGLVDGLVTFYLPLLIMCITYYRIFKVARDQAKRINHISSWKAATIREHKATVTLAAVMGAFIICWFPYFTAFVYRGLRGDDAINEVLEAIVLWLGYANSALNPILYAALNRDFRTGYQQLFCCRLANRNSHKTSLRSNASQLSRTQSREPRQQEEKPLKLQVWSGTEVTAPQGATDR

IC50 [3]: > 10000 nM
IC50 [4]: 58 nM
inhibition [1]: < 30%
IC50 [5]: 19 nM
SMILES: CCNc1cc(C(=O)NCC(=O)N[C@@H](CNCc2ccc(C)cc2C)C(=O)NC(C)(C)C)cc(C(F)(F)F)c1

IC50 [3]: > 10000 nM
IC50 [4]: 52 nM
inhibition [1]: < 30%
IC50 [5]: 48 nM
SMILES: Cc1ccc(CNC[C@H](NC(=O)CNC(=O)c2cccc(C(F)(F)F)c2)C(=O)NC(C)(C)C)c(C)c1

inhibition [7]: > 70%
IC50 [3]: 750 nM
IC50 [4]: 8 nM
inhibition [1]: < 30%
inhibition (Homo sapiens): > 70%
inhibition [8]: > 70%
IC50 [5]: 11 nM
inhibition at 10 µM (L-type calcium channel): > 70%
inhibition [9]: > 70%
inhibition [10]: > 70%
SMILES: Cc1ccc(CNC[C@H](NC(=O)CNC(=O)c2cc(C(F)(F)F)ccc2N)C(=O)NC(C)(C)C)c(C)c1

IC50 [3]: > 10000 nM
IC50 [4]: 52 nM
inhibition [1]: < 30%
IC50 [5]: 23 nM
SMILES: Cc1ccc(CNC[C@H](NC(=O)CNC(=O)c2cc(N)cc(C(F)(F)F)c2)C(=O)NC(C)(C)C)c(C)c1

IC50 [3]: > 10000 nM
IC50 [4]: 84 nM
inhibition [1]: < 30%
IC50 [5]: 13 nM
SMILES: CCNc1ccc(C(F)(F)F)cc1C(=O)NCC(=O)N[C@@H](CNCc1ccc(C)cc1C)C(=O)NC(C)(C)C

IC50 [3]: 10000 nM
IC50 [4]: 58 nM
inhibition [1]: < 30%
IC50 [5]: 15 nM
SMILES: Cc1ccc(CNC[C@H](NC(=O)CNC(=O)c2cc(C(F)(F)F)ccc2NC(=O)NC(C)C)C(=O)NC(C)(C)C)c(C)c1

inhibition [1]: < 30%
IC50 [5]: 110 nM
SMILES: Cc1ccc(CNC[C@@H](NC(=O)CNC(=O)c2cccc(C(F)(F)F)c2)C(=O)NC(C)(C)C)c(C)c1

inhibition [1]: < 30%
IC50 [5]: 560 nM
SMILES: CCNC(=O)[C@@H](CNCc1ccc(C)cc1C)NC(=O)CNC(=O)c1cccc(C(F)(F)F)c1

inhibition [1]: < 30%
IC50 [5]: 130 nM
SMILES: Cc1ccc(CNC[C@H](NC(=O)CNC(=O)c2cc(NCC(C)C)cc(C(F)(F)F)c2)C(=O)NC(C)(C)C)c(C)c1

inhibition [1]: < 30%
IC50 [5]: 36 nM
SMILES: Cc1cc(N(C)C)ccc1CNC[C@H](NC(=O)CNC(=O)c1cccc(C(F)(F)F)c1)C(=O)NC(C)(C)C

inhibition [1]: < 30%
IC50 [5]: 230 nM
SMILES: CNC(=O)[C@H](CNCc1ccc(C)cc1C)NC(=O)CNC(=O)c1cccc(C(F)(F)F)c1

inhibition [1]: < 30%
IC50 [5]: 65 nM
SMILES: Cc1ccc(CNC[C@H](NC(=O)CNC(=O)c2cc(C(F)(F)F)ccc2NC(=O)OC(C)C)C(=O)NC(C)(C)C)c(C)c1

inhibition [1]: < 30%
IC50 [5]: 190 nM
SMILES: Cc1ccc(CNC[C@H](NC(=O)CNC(=O)c2cccc(C(F)(F)F)c2)C(=O)NC(C)(C)CO)c(C)c1

inhibition [1]: < 30%
Activity [2]: 25%
SMILES: Cc1ccc(CNC[C@H](NC(=O)CNC(=O)c2cc(NC(=O)C3CCCCC3)cc(C(F)(F)F)c2)C(=O)NC(C)(C)C)c(C)c1

inhibition [1]: < 30%
IC50 [5]: 16 nM
SMILES: CNc1cc(C(=O)NCC(=O)N[C@@H](CNCc2ccc(C)cc2C)C(=O)NC(C)(C)C)cc(C(F)(F)F)c1

inhibition [1]: < 30%
IC50 [5]: 110 nM
SMILES: CCNC(=O)[C@H](CNCc1ccc(C)cc1C)NC(=O)CNC(=O)c1cccc(C(F)(F)F)c1

inhibition [1]: < 30%
IC50 [5]: 690 nM
SMILES: COc1ccc(CNC[C@H](NC(=O)CNC(=O)c2cccc(C(F)(F)F)c2)C(=O)NC(C)(C)C)c(C)c1C

Continued, compound first:

SMILES: Cc1ccc(CNC[C@H](NC(=O)CNC(=O)c2cccc(C(F)(F)F)c2)C(=O)NC(C)(C)C)cc1F
inhibition [1]: < 30%
Activity [2]: 27%

SMILES: Cc1ccc(CNC[C@@H](NC(=O)CNC(=O)c2cccc(C(F)(F)F)c2)C(=O)O)c(C)c1
inhibition [1]: < 30%
Activity [6]: 31%

SMILES: Cc1ccc(CNC[C@@H](NC(=O)CNC(=O)c2cccc(C(F)(F)F)c2)C(C)C)c(C)c1
inhibition [1]: < 30%
Activity [6]: 20%

SMILES: CC(C)(C)NC(=O)[C@H](CNCc1ccc(-c2ccccc2)cc1)NC(=O)CNC(=O)c1cccc(C(F)(F)F)c1
inhibition [1]: < 30%
Activity [2]: 30%

SMILES: Cc1ccc(CNC[C@H](NC(=O)[C@H](C)NC(=O)c2cccc(C(F)(F)F)c2)C(N)=O)c(C)c1
inhibition [1]: < 30%
Activity [6]: 9%

SMILES: Cc1ccc(CN(C)C[C@H](NC(=O)CNC(=O)c2cccc(C(F)(F)F)c2)C(=O)NC(C)(C)C)c(C)c1
inhibition [1]: < 30%
Activity [2]: 12%

SMILES: Cc1ccc(CNC[C@H](C)NC(=O)CNC(=O)c2cccc(C(F)(F)F)c2)c(C)c1
inhibition [1]: < 30%
Activity [6]: 35%

SMILES: Cc1ccc(CNC[C@H](NC(=O)[C@@H](C)NC(=O)c2cccc(C(F)(F)F)c2)C(N)=O)c(C)c1
inhibition [1]: < 30%
Activity [6]: 40%

SMILES: CCNC(=O)[C@H](CNCc1ccc(C)cc1C)NC(=O)CCC(=O)c1cccc(C(F)(F)F)c1
inhibition [1]: < 30%
Activity [6]: 7%

SMILES: Cc1ccc(CNC[C@H](NC(=O)CNC(=O)c2cccc(C(F)(F)F)c2)C(N)=O)c(C)c1
IC50 [3]: > 10000 nM
IC50 [4]: 69 nM
inhibition [1]: < 30%
IC50 [5]: 66 nM

SMILES: CCNC(=O)[C@@H](NC(=O)CNC(=O)c1cccc(C(F)(F)F)c1)[C@H](C)NCc1ccc(C)cc1C
inhibition [1]: < 30%
Activity [6]: 2%

SMILES: C=CCNC(=O)[C@H](CNCc1ccc(C)cc1C)NC(=O)CNC(=O)c1cccc(C(F)(F)F)c1
inhibition [1]: < 30%
IC50 [5]: 200 nM

SMILES: COc1ccc(CNC[C@H](NC(=O)CNC(=O)c2cccc(C(F)(F)F)c2)C(=O)NC(C)(C)C)c(OC)c1
inhibition [1]: < 30%
Activity [2]: 37%

SMILES: CCNC(=O)[C@H](CCNCc1ccc(C)cc1C)NC(=O)CNC(=O)c1cccc(C(F)(F)F)c1
inhibition [1]: < 30%
IC50 [5]: 410 nM

SMILES: COC(=O)[C@@H](CNC(=O)CNC(=O)c1cccc(C(F)(F)F)c1)NCc1ccc(C)cc1C
inhibition [1]: < 30%
IC50 [5]: 15000 nM

SMILES: Cc1ccc(CNC[C@H](NC(=O)CNC(=O)c2cc(C(F)(F)F)ccc2NCc2ccccc2)C(=O)NC(C)(C)C)c(C)c1
IC50 [3]: > 10000 nM
IC50 [4]: 57 nM
inhibition [1]: < 30%
IC50 [5]: 19 nM

SMILES: Cc1ccc(CNC[C@H](NC(=O)CNC(=O)c2cccc(C(F)(F)F)c2)C(=O)NCC(F)(F)F)c(C)c1
inhibition [1]: < 30%
IC50 [5]: 55 nM

SMILES: Cc1ccc(CNC[C@H](NC(=O)CNC(=O)c2cccc(C(F)(F)F)c2)C(=O)NC2CCC2)c(C)c1
inhibition [1]: < 30%
IC50 [5]: 97 nM

SMILES: COC(=O)[C@@H](CNCc1ccc(C)cc1C)NC(=O)CNC(=O)c1cccc(C(F)(F)F)c1
inhibition [1]: < 30%
IC50 [5]: 1000 nM

SMILES: CCNC(=O)[C@H](CCN(C)Cc1ccc(C)cc1C)NC(=O)CNC(=O)c1cccc(C(F)(F)F)c1
inhibition [1]: < 30%
IC50 [5]: 150 nM

SMILES: CCNC(=O)[C@@H](NC(=O)CNC(=O)c1cccc(C(F)(F)F)c1)[C@@H](C)NCc1ccc(C)cc1C
inhibition [1]: < 30%
IC50 [5]: 130 nM

SMILES: Cc1ccc(CNC[C@H](NC(=O)CNC(=O)c2cccc(C(F)(F)F)c2)C(=O)NC(C)(C)C)cc1[N+](=O)[O-]
inhibition [1]: < 30%
IC50 [5]: 670 nM

SMILES: COC(=O)c1ccc(CNC[C@H](NC(=O)CNC(=O)c2cccc(C(F)(F)F)c2)C(=O)NC(C)(C)C)cc1
inhibition [1]: < 30%
Activity [2]: 20%

SMILES: Cc1ccc(CNC[C@H](NC(=O)CNC(=O)c2cccc(C(F)(F)F)c2)C(=O)Nc2ccccc2)c(C)c1
inhibition [1]: < 30%
IC50 [5]: 1200 nM
